# Screening results as filed in PubChem.
# This is a sample that favours compounds with a hit; in the whole collection about 2.3% have one here.
# ABCB1 inh: ABCB1 efflux pump inhibitors, primary screen, cell-based, multiplex, flow cytometry, ABCG2 counter-screen; ATP-dependent translocase ABCB1 (Homo sapiens), P08183; CCRF-Adr cells, JC-1 efflux; inhibition, % at 6.6 µM; 190,000 tested, 0.067% active; AID 1326, 2008; in the data active means inhibition above about 40%;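 further: 0% = vehicle and 100% = reference inhibitor; higher value means more JC-1 retained so stronger ABCB1 efflux block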
# ABCG2 inh: ABCG2 efflux pump inhibitors, primary screen, multiplex with ABCB1, IgMXP3 cells, flow cytometry; Broad substrate specificity ATP-binding cassette transporter ABCG2 (Homo sapiens), Q9UNQ0; JC-1 efflux; inhibition, % at 6.6 µM; 190,000 tested, 0.1% active;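 active means inhibition above 80%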;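 further: 0% = DMSO and 100% = nicardipine control wells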
#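 System: two drug-resistant human cell lines, ABCG2 and ABCB1; controls: nicardipine high and DMSO low controls; times: 10 min exposure at 25 °C with rotation, no wash; detection: flow cytometry of retained JC-1 fluorescence; read-out basis: percent efflux inhibition, scaled nicardipine 100% to DMSO 0%; doses: one concentration, 6.6 µM final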
# MEKK2wt PB1 HTS: modulators of MEK5 binding to wildtype MEKK2, primary screen, biochemical, multiplex bead flow cytometry, Alexa488-MEK5; binding response (% of control), % at 10 µM; 290,000 tested, 1.1% active; Alexa488-MEK5 binding to MEKK2 WT; actives lie on both sides; Mitogen-activated protein kinase kinase kinase 2 (Homo sapiens), Q9Y2U5; in the data active means binding response below about 67% or above about 130%
# MEKK3 PB1 HTS: modulators of MEKK3-MEK5 PB1 binding, primary screen, biochemical, wildtype MEKK3, multiplex bead flow cytometry, Alexa488-MEK5 | Mitogen-activated protein kinase kinase kinase 3 (Homo sapiens), Q99759 | bead-based flow cytometry, Alexa488-MEK5 binding to MEKK3; actives lie on both sides; 0 = blocked by unlabeled MEK5, 100 = vehicle | binding response (% of control), % at 10 µM | 290,000 tested, 1.4% active;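 active means binding response more than 3 SD above or below the average of its plate-row segment, actives on both sides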;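 further: Alexa488 bead fluorescence after subtracting the streptavidin-only scavenger bead signal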
# Target sequence (Q99759 whole entry, looked up): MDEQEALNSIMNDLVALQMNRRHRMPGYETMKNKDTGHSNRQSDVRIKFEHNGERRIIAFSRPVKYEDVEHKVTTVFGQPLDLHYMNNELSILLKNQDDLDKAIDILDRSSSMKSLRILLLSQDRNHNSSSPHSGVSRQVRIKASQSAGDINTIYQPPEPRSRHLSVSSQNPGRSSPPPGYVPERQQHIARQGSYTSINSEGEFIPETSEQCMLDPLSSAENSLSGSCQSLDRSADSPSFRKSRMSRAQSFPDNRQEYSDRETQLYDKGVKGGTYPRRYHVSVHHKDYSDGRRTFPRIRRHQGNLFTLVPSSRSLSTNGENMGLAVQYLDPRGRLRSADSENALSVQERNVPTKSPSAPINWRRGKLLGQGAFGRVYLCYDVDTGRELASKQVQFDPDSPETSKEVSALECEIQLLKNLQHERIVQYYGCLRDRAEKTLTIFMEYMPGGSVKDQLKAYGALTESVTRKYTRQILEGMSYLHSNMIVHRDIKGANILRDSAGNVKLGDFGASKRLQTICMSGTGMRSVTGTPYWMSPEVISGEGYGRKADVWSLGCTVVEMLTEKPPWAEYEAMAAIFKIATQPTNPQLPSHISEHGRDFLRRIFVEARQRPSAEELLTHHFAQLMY
# MEKK2 mut-MEK5: MEK5 binding signal on mutant MEKK2 PB1, primary screen, biochemical, multiplex bead flow cytometry, Alexa488-MEK5; Alexa488-MEK5 binding to MEKK2 mutant; percent response, % at 10 µM; 290,000 tested, 0.35% active; AID 1530, 2009; in the data active means percent response above about 24%, passing the limit was not always enough
# Active calls of the source: *; · = no result given; [ ] = remark or other dose.
SMILES,ABCB1 inh,ABCG2 inh,MEKK2wt PB1 HTS,MEKK3 PB1 HTS,MEKK2 mut-MEK5
COc1ccc(CCN(C(=O)c2snc(C(N)=O)c2N)C(C)C(=O)NC2CCCCC2)cc1OC (configuration not stated),·,·,96.0,98.0,-3.0
Cn1cc(CN2CCC(C(=O)Nc3cccc(-c4cccc(F)c4)c3)CC2)cn1,·,·,146.0*,107.0,21.0
CCN(CC)CCNC(=O)C(=O)NCC1OCCN1S(=O)(=O)c1ccc([N+](=O)[O-])cc1 (configuration not stated),3.8,10.7,90.0,87.0,-3.0
CC1=CC(C)(C)n2c(O)c(N=NC(N)=S)c3cccc1c32,0.9,5.1,108.0,146.0*,0.0
CCN(CC)CCNC(=O)C1CCN(S(=O)(=O)c2c(C)noc2/C=C/c2ccccc2F)CC1,·,·,136.0*,107.0,11.0
Cc1nnc(N2CCC(C(=O)N3CCCCC3)CC2)c2nn(-c3ccc(Cl)cc3)c(C)c12,·,·,103.0,99.0,-3.0
Cc1ccc(C(=O)N/C(=C\c2ccc(-c3ccc([N+](=O)[O-])cc3)o2)C(=O)NC2CCS(=O)(=O)C2)cc1 (configuration not stated),-0.9,40.3,4.0*,98.0,8.0
Cn1cc([N+](=O)[O-])c(C(=O)NC2CCCC2)n1,·,·,93.0,96.0,-2.0
Cc1cccc(N=C2NN=C(c3ccc4c(c3)OCCO4)CS2)c1,0.7,2.6,98.0,104.0,3.0
O=C(NCc1ccc(F)cc1)c1cc2c(s1)CS(=O)(=O)C2,·,·,105.0,102.0,4.0
Cc1nn(C)cc1NC(=O)CC12CC3CC(CC(C3)C1)C2,0.0,5.9,109.0,141.0*,4.0
CCOC(=O)c1c(C)n(-c2ccc(C)cc2)c2ccc(OCC(O)CNCCCO)cc12 (configuration not stated),0.0,0.0,181.0*,106.0,40.0
COc1cc(N2CCCC2)c(OC)cc1/C=C(/C#N)c1cccc(F)c1,12.5,23.5,101.0,97.0,155.0*
O=C(Nc1ccc(Nc2ccncc2)cc1)c1ccc(Nc2ccnc3ccc([N+](=O)[O-])cc23)cc1[N+](=O)[O-],·,·,28.0*[inhibitor],13.0*[inhibitor],-49.0
C=CCn1cc(CN2CCC(C(=O)Nc3cccc(-c4cccc(F)c4)c3)CC2)c(C)n1,·,·,135.0*,105.0,16.0
CN(CCCC(=O)Nc1ccc(Br)cc1F)S(=O)(=O)c1ccccc1,·,·,110.0,106.0,3.0
CCOC(=O)c1c(NC(=O)COc2ccccc2C#N)sc2c1CC(C)(C)NC2(C)C,·,·,134.0*,104.0,16.0
Cc1cc(N2CCN(C)CC2)nc2ccc(NC(=S)NCCN3CCc4ccccc4C3)cc12,0.9,2.7,158.0*,110.0,26.0
O=C(O/N=C(\c1ccccc1)c1ccncc1)c1ccccc1F,-0.7,-2.2,-8.0*,104.0,4.0
CCN(CC)CCNC(=O)C(=O)NCC1OCCN1S(=O)(=O)c1ccc(Cl)cc1 (configuration not stated),·,·,142.0*,102.0,18.0
CC(=O)c1cccc(NC(=O)CCCCCn2nnc3ccccc3c2=O)c1,·,·,98.0,98.0,1.0
C=CCn1cc(CN2CCC(C(=O)Nc3cccc(-c4cccc(Cl)c4)c3)CC2)c(C)n1,·,·,157.0*,99.0,10.0
Fc1ccccc1CNc1nc(-c2cccnc2)nc2ccccc12,·,·,21.0*[inhibitor],104.0,31.0*
COc1ccc2c(C)c(C(=O)N3CCN(Cc4ccccc4)CC3)oc2c1,·,·,108.0,109.0,13.0
Cc1ccc(S(=O)(=O)NCC(C)NS(=O)(=O)c2ccc(C)cc2)cc1 (configuration not stated),0.4,4.0,109.0,108.0,2.0
SMILES,ABCB1 inh,ABCG2 inh,MEKK2wt PB1 HTS,MEKK3 PB1 HTS,MEKK2 mut-MEK5
Cc1c(CN2CCC(C(=O)Nc3cccc(-c4cccc(Cl)c4)c3)CC2)cnn1C,·,·,136.0*,97.0,12.0
CC(C)(C)c1ccc(S(=O)(=O)N2CCC(NC(=O)c3ccco3)CC2)cc1,·,·,97.0,104.0,-1.0
Cc1nn(C(C)C)c(C)c1CN1CCC(C(=O)Nc2cccc(-c3cccc(F)c3)c2)CC1,·,·,135.0*,99.0,9.0
CCC(C)(C)c1ccc(OCCCC[n+]2cccc(C)c2C)c(C(C)(C)CC)c1,·,·,170.0*,75.0,41.0
O=C(CN1CCCC1)Nc1ccccc1Sc1ccccc1,0.8,23.2,108.0,99.0,5.0
O=C(Cn1ncc2c([nH]c3ccccc32)c1=O)NCCc1ccc(Cl)cc1,·,·,107.0,104.0,3.0
O=C(CC(=O)N/N=C/c1c(Cl)cccc1Cl)NCc1cccnc1,·,·,103.0,101.0,4.0
C[C@H]1[C@@H](OC(=O)CCC(=O)O)O[C@@H]2OC3(C)CC[C@H]4[C@H](C)CC[C@@H]1[C@@]24OO3,·,·,114.0,115.0,6.0
Cn1c(=O)cc(N2CCCCC2)[nH]c1=O,0.3,1.0,105.0,106.0,5.0
Cc1c(CNC2CCCC2)c(C(=O)O)c(C)n1Cc1ccccc1,0.1,0.0,101.0,102.0,-1.0
O=C1CSC(=S)N1Cc1cccnc1,-0.3,-0.6,-3.0*,88.0,5.0
C[C@@H](C(=O)N1CCN(C(=O)OC(C)(C)C)CC1)n1cc(-c2cn([C@@H](C)C(=O)N3CCN(C(=O)OC(C)(C)C)CC3)nn2)nn1,·,·,4.0*,89.0,4.0
COc1ccc(-n2nc3c(N4CCC(C(=O)N5CCC(C)CC5)CC4)nnc(C)c3c2C)cc1,·,·,476.0*,139.0*,920.0*
Cc1nc(NC(=O)c2ccccc2)sc1Cc1ccc2c(c1)OCO2,5.9,3.3,111.0,102.0,5.0
CCOC(=O)/C(C)=C1\NC(C)(C)Cc2ccccc21,-0.2,0.0,96.0,96.0,-3.0
COc1cccc(NC(=O)CSc2nc3c(sc4ccccc43)c(=O)n2CCCN2CCCC2)c1,·,·,179.0*,110.0,21.0
O=C(CSc1nc(C2CCCCC2)n(-c2ccccc2)n1)NCC(F)(F)F,1.2,22.7,107.0,145.0*,0.0
CCN(CC)CCNc1ncnc2c1sc1nc(N3CCCC3)c3c(c12)CC(C)(C)OC3,3.3,4.6,150.0*,110.0,32.0
O=S(=O)(c1ccc2ccccc2c1)N1CCN(CCO)CC1,·,·,101.0,102.0,5.0
Cc1ccc(-c2c(C(=O)N/N=C/c3cccc(Cl)c3)nnn2-c2nonc2N)cc1,·,·,135.0*,112.0,-1.0
COCCCNC(=O)c1ccc(Cn2c(=O)c3ccccc3n(CC(=O)NCc3ccco3)c2=O)cc1,-0.1,-1.1,94.0,96.0,-4.0
CCCCN(C)CCCNC(=O)c1cn(C)c2ccc(S(=O)(=O)N(C)C3CCCCC3)cc2c1=O,·,·,107.0,103.0,11.0
COC(=O)c1ccccc1NC(=O)C/C(C)=N/NC(=O)Cc1ccc(Cl)cc1,·,·,12.0*[inhibitor],6.0*[inhibitor],-11.0
